Measured values reported in ChEMBL document CHEMBL1123864, “Synthetic bovine prothrombin precursor 13-29 for studies of vitamin K dependent carboxylase” (J Med Chem, 1987).
Values belong to the molecule of their own block, whether it stands above or below them. Peptide text beside a SMILES is read from it. * marks the point of attachment. Boc = CC(C)(C)OC(=O)*; Acm = CC(=O)NC*

Legend:
[1] = target: T1, Vitamin K-dependent gamma-carboxylase (Rattus norvegicus) (UniProt O88496); experiment: Substrate activity was determined for the rat liver microsomal vitamin K dependent carboxylase by dpm incorporation at 0.25 mM
T1 sequence (whole entry): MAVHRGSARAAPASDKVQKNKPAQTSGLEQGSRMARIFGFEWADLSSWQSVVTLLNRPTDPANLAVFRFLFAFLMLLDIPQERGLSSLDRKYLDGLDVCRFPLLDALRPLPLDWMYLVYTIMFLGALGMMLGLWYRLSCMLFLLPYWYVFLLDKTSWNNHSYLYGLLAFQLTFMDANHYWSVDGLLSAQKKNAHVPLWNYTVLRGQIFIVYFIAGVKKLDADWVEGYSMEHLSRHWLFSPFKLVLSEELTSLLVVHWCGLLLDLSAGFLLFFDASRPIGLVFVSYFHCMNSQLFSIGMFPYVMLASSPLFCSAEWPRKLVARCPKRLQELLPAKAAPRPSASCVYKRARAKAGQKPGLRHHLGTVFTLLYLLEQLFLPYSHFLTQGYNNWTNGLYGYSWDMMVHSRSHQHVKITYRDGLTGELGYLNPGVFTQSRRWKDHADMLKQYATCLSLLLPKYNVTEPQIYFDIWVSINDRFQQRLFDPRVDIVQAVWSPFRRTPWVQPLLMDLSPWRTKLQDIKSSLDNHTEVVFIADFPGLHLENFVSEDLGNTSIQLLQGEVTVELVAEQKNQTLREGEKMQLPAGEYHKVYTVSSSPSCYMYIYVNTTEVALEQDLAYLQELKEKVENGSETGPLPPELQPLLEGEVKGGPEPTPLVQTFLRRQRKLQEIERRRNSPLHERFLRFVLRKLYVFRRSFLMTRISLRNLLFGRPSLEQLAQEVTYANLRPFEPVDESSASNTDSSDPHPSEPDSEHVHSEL
In short: (§1)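 Rat liver microsomal carboxylase with the peptide as substrate. Incubations ran 60 min at 17 °C in duplicate and were averaged. Read-out was dpm incorporated, with the no-vitamin K blank subtracted. The enzyme requires oxygen, reduced vitamin K and carbon dioxide.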

[2] = target: T1, Vitamin K-dependent gamma-carboxylase (Rattus norvegicus); experiment: Substrate activity was determined for the rat liver microsomal vitamin K dependent carboxylase by dpm incorporation at 0.125 mM; in short: as §1
[3] = target: T1, Vitamin K-dependent gamma-carboxylase (Rattus norvegicus); experiment: Substrate activity was determined for the rat liver microsomal vitamin K dependent carboxylase by dpm incorporation at 0.0625 mM; in short: as §1
[4] = target: T1, Vitamin K-dependent gamma-carboxylase (Rattus norvegicus); experiment: Evaluated as substrate for the rat liver microsomal vitamin K dependent carboxylase by dpm incorporation at 0.0625 mM; in short: as §1
[5] = target: T1, Vitamin K-dependent gamma-carboxylase (Rattus norvegicus); experiment: Evaluated as substrate for the rat liver microsomal vitamin K dependent carboxylase by dpm incorporation at 0.25 mM; in short: as §1
[6] = target: T1, Vitamin K-dependent gamma-carboxylase (Rattus norvegicus); experiment: Evaluated as substrate for the rat liver microsomal vitamin K dependent carboxylase by dpm incorporation at 0.125 mM; in short: as §1
[7] = substrate: CC(C)C[C@H]1NC(=O)[C@H](N)CSSC[C@@H](C(=O)O)NC(=O)[C@@H]2CCCN2C(=O)[C@@H](CCC(=O)O)NC(=O)[C@H](CCC(=O)O)NC1=O; experiment: Binding affinity was evaluated for the compound against Vitamin K dependent carboxylase

Molecule: COC(=O)[C@H](CC(C)C)NC(=O)[C@H](CCC(=O)O)NC(=O)[C@H](CCC(=O)O)NC(=O)OC(C)(C)C (Boc-Glu-Glu-Leu-OMe)
Activity [4]: 3020
Activity [5]: 11400
Activity [6]: 5770

B1: Vitamin K-dependent gamma-carboxylase (Rattus norvegicus), O88496 (protein)
chain: T1 sequence (whole entry)
Km [7]: 3000 µM

Other lines, results leading:

Activity [1]: 2380
Activity [2]: 920
Activity [3]: 480
Molecule: CC(=O)NCSC[C@H](NC(=O)[C@H](CCC(=O)O)NC(=O)[C@H](CCCN=C(N)N)NC(=O)[C@H](CCC(=O)O)NC(=O)[C@H](CC(C)C)NC(=O)[C@@H](N)CC(N)=O)C(=O)N[C@@H](CC(C)C)C(=O)N[C@@H](CCC(=O)O)C(=O)N[C@@H](CCC(=O)O)C(=O)N1CCC[C@H]1C(=O)N[C@@H](CSCNC(C)=O)C(=O)N[C@@H](CO)C(=O)N[C@@H](CCCN=C(N)N)C(=O)N[C@@H](CCC(=O)O)C(=O)N[C@@H](CCC(=O)O)C(=O)N[C@@H](C)C(=O)N[C@@H](Cc1ccccc1)C(=O)O (H-NLEREC(Acm)LEEPC(Acm)SREEAF-OH)

Activity [1]: 810
Activity [2]: 480
Activity [3]: 240
Molecule: CC(C)C[C@H](NC(=O)[C@@H](N)CC(N)=O)C(=O)N[C@@H](CCC(=O)O)C(=O)N[C@@H](CCCN=C(N)N)C(=O)N[C@@H](CCC(=O)O)C(=O)N[C@@H]1CSSC[C@@H](C(=O)N[C@@H](CO)C(=O)N[C@@H](CCCN=C(N)N)C(=O)N[C@@H](CCC(=O)O)C(=O)N[C@@H](CCC(=O)O)C(=O)N[C@@H](C)C(=O)N[C@@H](Cc2ccccc2)C(=O)O)NC(=O)[C@@H]2CCCN2C(=O)[C@@H](CCC(=O)O)NC(=O)[C@H](CCC(=O)O)NC(=O)[C@@H](CC(C)C)NC1=O
